Sampled rows, rich in hits. Any-hit rate of the full collection: about 2.9%.
RORA act – activators of human nuclear receptor RORA; P35398; CHO-K1 Gal4-RORA LBD luciferase reporter, luminescence; percent increase over mock-subtracted basal signal; activation, % at 10 µM; hit rate 1.5% among 65,000; AID 560;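 active means activation above the mean of all tested compounds plus 3 SD, cut at about 49% in these data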
SF-1 act – activates the human nuclear receptor SF-1; Q13285; CHO-K1 Gal4-SF-1 LBD luciferase reporter; % increase over DMSO SF-1-specific signal; activation, % at 10 µM; hit rate 1.9% among 65,000;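 active means activation above the mean activation of all tested compounds plus 3 SD, cut at about 50% in these data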
Target sequence (Q13285 whole entry, looked up, the tested form may be a part): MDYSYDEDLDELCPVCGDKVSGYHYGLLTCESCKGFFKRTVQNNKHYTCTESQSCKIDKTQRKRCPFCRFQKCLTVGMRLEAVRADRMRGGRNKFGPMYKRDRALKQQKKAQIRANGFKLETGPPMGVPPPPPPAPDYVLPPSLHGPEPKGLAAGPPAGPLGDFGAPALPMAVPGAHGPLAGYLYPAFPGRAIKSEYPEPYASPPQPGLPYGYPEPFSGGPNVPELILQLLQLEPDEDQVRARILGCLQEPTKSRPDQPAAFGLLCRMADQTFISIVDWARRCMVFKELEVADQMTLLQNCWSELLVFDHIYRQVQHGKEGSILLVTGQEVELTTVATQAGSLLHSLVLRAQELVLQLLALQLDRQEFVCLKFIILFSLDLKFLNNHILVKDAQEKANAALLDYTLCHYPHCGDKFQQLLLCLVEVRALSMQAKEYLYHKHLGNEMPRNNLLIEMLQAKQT
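Material: Transient Gal4-SF-1 LBD reporter, CHO-K1 | Input: 4,000 cells/well | Dosing: One dose, 10 µM compound, 1% DMSO | Incubation: 20 h compound treatment, 37 °C | Detection: SteadyLite luciferase luminescence | Evaluation: Percent activation relative to DMSO median and mock-transfected background | Benchmarks: DMSO-treated SF-1-transfected cells as negative, DMSO-treated mock-transfected cells lacking SF-1 as background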
HEK293 NFkB inh – lowers PMA/ionomycin-induced NF-kB signal in HEK293 cells; HEK-293 NF-kB luciferase reporter, luminescence; inhibition, % at 3 µM; hit rate 0.21% among 62,000; AID 465;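 active means inhibition above the mean of all tested compounds plus 3 SD, cut at about 40% in these data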
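Reagent: PMA plus ionomycin mix as NF-kB-activating stimulus. Assay system: NF-kB luciferase reporter HEK-293 cells. Technique: luminescence from luciferase substrate reagent. Incubation: 1 h compound pre-incubation, 16 h PMA/ionomycin at 37 °C. Benchmarks: DMSO only as uninhibited control, 10 µM reference inhibitor as full inhibition. Repeats: tested once.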
Jurkat tox 60K – cytotoxic compounds reducing Jurkat cell viability | Jurkat E6.1 viability, ATP luminescence, 48 h | inhibition, % at 4 µM | hit rate 1.2% among 56,000;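 active means inhibition above the mean inhibition of all tested compounds plus 3 SD, cut at about 28% in these data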
MT1-MMP txn act – activates MT1-MMP transcription; HT1080 MT1-MMP promoter luciferase reporter, luminescence, overnight; stronger effect = higher value; activation factor at 10 µM; hit rate 0.16% among 86,000; AID 750;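 active means activation factor of at least 2 for MT1-MMP transcription at 10 µM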
Numbers stand for hits; 0 = inactive; - = no result given.

SMILES	RORA act	SF-1 act	HEK293 NFkB inh	Jurkat tox 60K	MT1-MMP txn act
CCn1c(=O)c(C(=O)Nc2nc3ccccc3[nH]2)c(O)c2ccccc21	0	0	0	29	-
C=CCSc1n[nH]c(-c2ccccc2)n1	-	-	-	-	0
O=C(Nc1ccccc1)OCc1ccccn1	60	0	0	0	0
O=C(CSc1nnc(-c2ccccc2Cl)o1)N1CCCCC1	65	0	0	0	0
O=C(Nc1ccc2nc(-c3ccccc3)[nH]c2c1)c1ccco1	-	-	-	-	0
COCCn1c(C)cc(C(=O)CSc2nnc(C)s2)c1C	0	0	46	0	0
O=c1c(C(c2nnnn2C2CCCCC2)N2CCCCC2)coc2ccc(Cl)cc12 (stereo not drawn)	0	0	0	0	0
CCc1c(C)nc2ncnn2c1NCCc1ccc(OC)cc1	0	0	0	93	0
CC(=O)N1CCc2c(sc(NC(=O)c3ccc4c(c3)OCCO4)c2C#N)C1	49	77	0	88	0
COc1ccc(CCN2C(=S)NC3CC2(C)Oc2ccc([N+](=O)[O-])cc23)cc1OC (stereo not drawn)	-	-	-	-	0
COC(=O)Nc1ccc(S(=O)(=O)N2CCCc3ccccc32)cc1	53	0	0	88	0
COC(=O)C1=C(C)N(CCCC(=O)O)C(=O)NC1c1ccccc1OS(=O)(=O)c1ccc([N+](=O)[O-])cc1 (stereo not drawn)	-	-	-	-	0
COc1ccc(NC(=O)c2ccco2)cc1NC(=O)c1ccc(C)cc1	0	0	0	0	-
CCC1CCCCN1C(=O)CSc1nnc(-c2ccc3c(c2)OCCO3)o1 (stereo not drawn)	0	0	0	0	0
Cc1ccc(C(=O)CSC2=C(C#N)C(c3ccco3)C3=C(CCCC3=O)N2)cc1 (stereo not drawn)	0	0	-	-	0
COc1cc(CN2CCN(c3cccc(Cl)c3)CC2)cc(OC)c1OC	0	0	0	81	0
CCCOc1cccc(C2C(C(=O)c3ccc(C)o3)=C(O)C(=O)N2CCCN(C)C)c1 (stereo not drawn)	0	0	-	-	0
CC(CC(=O)c1cccs1)CC(=O)c1cccs1	74	74	0	0	0
COc1cccc(-c2csc(NC(=O)C3CC3)n2)c1	74	60	0	0	0
CCn1c(O)c(/C=N/N=C/c2ccccc2)c2ccc(C3=NNC(=O)CC3)cc21	-	-	-	-	0
O=C(CSc1nnc(-c2ccccc2)n1Cc1ccccc1)N1CCOCC1	0	0	0	0	0
COc1ccccc1-c1cc(C(=O)NCc2cccs2)no1	0	0	0	0	0
CCCCCCN1C2=NCCN2c2ccccc21	-	-	-	-	0
COc1ccc(N(C(=O)c2ccc(Cl)cc2)C2=CC3CCC(C2)N3C)cc1 (stereo not drawn)	-	-	-	-	0
Cc1oc(-c2ccccc2Cl)nc1CSCC(=O)NC1CCCC1	-	-	-	-	0
SMILES	RORA act	SF-1 act	HEK293 NFkB inh	Jurkat tox 60K	MT1-MMP txn act
CN1C(=O)CSc2ccc(NC(=O)N3CCN(c4ccccn4)CC3)cc21	0	0	0	0	0
COc1ccccc1C1CC(=O)Nc2cc3c(cc21)OCCO3 (stereo not drawn)	0	0	0	92	0
CCCCCCn1ccc(=N)cc1	0	0	0	41	0
CCOc1ccc(-c2nnc(SCC(=O)N3CCOCC3)o2)cc1	52	0	0	0	0
CCCOC(=O)c1ccc(NC(=O)C2CCCO2)cc1 (stereo not drawn)	0	68	0	0	0
Cc1ccc2[nH]cc(C(=O)NCc3cccs3)c(=O)c2c1	-	-	-	-	0
CNC(=O)CCc1nc(-c2ccc(C(C)(C)C)cc2)no1	0	0	70	0	0
O=C(CSc1nnc(-c2ccc3c(c2)OCCO3)o1)N1CCCC1	0	50	0	0	0
Cc1ccc(-c2nnc(SCC(=O)N3CCCC3)o2)cc1	0	0	0	0	0
Cc1ccc2nc(SCC(=O)N3CCCC3)[nH]c2c1	74	53	0	0	0
NC(=O)c1oc2ccccc2c1NC(=O)c1nc2ccccc2s1	83	64	0	0	0
CCOC(=O)N1CCN(C(=O)CSc2nnc(-c3ccc(C)c(C)c3)o2)CC1	0	0	0	0	0
COc1ccc(Nc2nc(C(=O)NCCCN3CCOCC3)cs2)cc1	0	0	0	0	0
C/C(=N\O)c1ccc2[nH]ccc2c1	0	0	-	-	0
O=C(CN1CCN(c2ccccn2)CC1)Nc1cc(C(F)(F)F)ccc1Cl	0	0	0	0	0
Cc1nc2cc(C(=O)O)ccc2s1	0	53	0	0	0
COc1ccc(CCNC(=O)CN2CCN(c3cccc(Cl)c3)CC2)cc1OC	0	0	0	0	0
CC(=O)NC(c1ccco1)c1ccc2cccnc2c1O (stereo not drawn)	0	0	0	74	0
Cc1cc(C(=O)CSc2nnc(-c3cccc(F)c3)n2N)c(C)n1Cc1ccc2c(c1)OCO2	0	0	0	37	0
Cc1ccc(O)c(NC(=O)CCC2CCCCC2)c1	0	0	0	39	0
CCCOc1c(OC)cccc1C1CC(=O)Nc2cc3c(cc21)OCCO3 (stereo not drawn)	0	0	0	0	0
Cc1cc(C)c2ccc(N)nc2c1O	0	0	0	44	0
COc1ccc(Oc2cc(C(F)(F)F)cnc2C(N)=O)cc1	-	-	-	-	0
O=C(Nc1ccc(Oc2ncccn2)cc1)c1ccco1	0	0	0	0	0
CC(C)(C)c1ccc(-c2noc(CCC(N)=O)n2)cc1	0	0	86	0	-
SMILES	RORA act	SF-1 act	HEK293 NFkB inh	Jurkat tox 60K	MT1-MMP txn act
COC(=O)c1[nH]c2cc(C)ccc2c1NC(=O)CN1CCCc2ccccc21	0	0	0	0	2.2
C/C(=N\O)c1ccc2c3c([nH]c2c1)CCCC3	54	64	0	0	0
CN(Cc1ccccc1)c1nc(N)c([N+](=O)[O-])c(Nc2cccc(F)c2)n1	-	-	-	-	0
COCCCn1cnc2oc3nc4ccccc4nc3c2c1=O	50	0	0	0	0
CCN(CC)C(=O)Oc1ccc2c(=O)c(-c3ccc(OC)cc3)c(C)oc2c1	60	0	0	0	0
COc1ccc(C(=O)c2ccc(OC)c(N)c2)cc1N	66	0	0	62	0
COc1cc(OC)cc(C(=O)Nc2ccc(-n3cnnn3)c(C)c2)c1	50	54	0	0	0
O=C1N2CCSC2=NC1(NS(=O)(=O)c1ccccc1)C(F)(F)F (stereo not drawn)	0	0	0	0	0
CCCCOCCCn1cnc2c([nH]c3cc(OC)ccc32)c1=O	0	0	0	0	0
CCOC(=O)c1c(C)sc(Sc2ccc(Cl)cc2[N+](=O)[O-])c1OC	-	-	-	-	0
CCn1c(SCC(N)=O)nnc1-c1ccco1	0	0	0	0	0
O=C(CN1C(=O)COc2ccccc21)N(Cc1cccnc1)Cc1ccccc1F	0	0	0	0	0
CN(C)C(=O)CCc1nc(-c2ccc(C(C)(C)C)cc2)no1	0	0	0	0	0
c1ccc(-c2onc3cc4c(cc23)OCCO4)cc1	74	0	0	0	0
CCOc1cc(NC(=O)c2cnccn2)c(OCC)cc1NC(=O)c1ccc(OC)cc1	0	0	0	0	0

Screening data: PubChem, several laboratories
